According to ChEMBL document CHEMBL4402564, “Synthetic Lethality in Pancreatic Cancer: Discovery of a New RAD51-BRCA2 Small Molecule Disruptor That Inhibits Homologous Recombination and Synergizes with Olaparib” (J Med Chem, 2020):
Calls of active or inactive are those of the source.

Key:
[1] = biological target: T1, DNA repair protein RAD51 homolog 1 (Homo sapiens) (UniProt Q06609); assay: Inhibition of RAD51 in human BxPC3 cells assessed as reduction in homologous recombination incubated for 5 hrs by RT-PCR analysis; format: cell-based
T1 sequence (whole entry): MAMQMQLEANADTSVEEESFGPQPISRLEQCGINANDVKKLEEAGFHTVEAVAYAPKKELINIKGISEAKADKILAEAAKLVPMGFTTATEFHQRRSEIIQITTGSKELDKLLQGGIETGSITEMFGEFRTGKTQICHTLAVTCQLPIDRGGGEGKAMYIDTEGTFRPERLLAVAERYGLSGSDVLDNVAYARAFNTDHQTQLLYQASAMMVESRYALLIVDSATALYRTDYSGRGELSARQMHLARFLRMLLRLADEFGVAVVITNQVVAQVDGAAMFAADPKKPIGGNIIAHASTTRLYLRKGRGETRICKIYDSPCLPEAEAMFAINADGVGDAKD
How it was run: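 Commercial two-plasmid recombination assay in BxPC-3 cells, with compound applied at different doses for 5 h simultaneously with plasmid transfection. Tested up to 40 μM, limited by solubility. Dose giving 50% HR inhibition estimated by polynomial regression.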

[2] = biological target: T1, DNA repair protein RAD51 homolog 1 (Homo sapiens); assay: Inhibition of RAD51 in human BxPC3 cells assessed as reduction in cisplatin-induced RAD51 foci formation at 20 uM preincubated for 1 hr in presence of cisplatin and followed by compound wash out and further incubated with fresh medium containing compounds for 4 hrs by DAPI-staining based immunofluorescence analysis; format: cell-based
How it was run: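 DNA damage induced in BxPC-3 by 1 h exposure to 50 μM cisplatin, with or without 20 μM disruptor. RAD51 nuclear foci immunostained and percentage of RAD51-labeled nuclei counted.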

[3] = biological target: T1, DNA repair protein RAD51 homolog 1 (Homo sapiens); assay: Inhibition of RAD51 in human BxPC3 cells assessed as increase in gamma-H2AX labelling at 20 uM after 48 hrs in presence of 10 uM olaparib by immunofluorescence microscopic analysis; format: cell-based
How it was run: (§1)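 Cells exposed 48 h to 20 μM disruptor alone or with 10 μM olaparib, in medium with 0.6% DMSO. Nuclear γ-H2AX foci visualized by immunofluorescence and percentage of labeled nuclei scored. BxPC-3 (functional BRCA2) and Capan-1 (BRCA2-defective) cultures in RPMI 1640 with 10% FBS.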

[4] = biological target: T1, DNA repair protein RAD51 homolog 1 (Homo sapiens); assay: Inhibition of RAD51 in BRCA2 defective human Capan1 cells assessed as increase in gamma-H2AX labelling at 20 uM after 48 hrs in presence of olaparib by immunofluorescence microscopic analysis; how it was run: as §1
BXPC-3 [5] = assay: Induction of DNA damage in human BxPC3 cells assessed as micronuclei formation at 20 uM after 72 hrs by DAPI-staining based fluorescence microscopic analysis; format: functional, cell-based
How it was run: (§2)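 BxPC-3 cultures treated 72 h with 20 μM disruptor, alone or with 10 μM olaparib, in 0.6% DMSO medium. Micronuclei outside the main nucleus visualized by DNA staining under the microscope. Percentage of micronucleated cells scored.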

BXPC-3 [6] = assay: Induction of DNA damage in human BxPC3 cells assessed as micronuclei formation at 20 uM after 72 hrs in presence of olaparib by DAPI-staining based fluorescence microscopic analysis; format: functional, cell-based; how it was run: as §2
BXPC-3 [7] = assay: Antiproliferative activity against human BxPC3 cells assessed as increase in cell death at 10 to 15 uM after 72 hrs in presence of olaparib by CellTox Green assay; format: functional, cell-based
How it was run: (§3)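 BxPC-3 cells in RPMI 1640 with 10% FBS and 2 mM glutamine. Exposed 72 h to disruptor alone or with 10 μM olaparib, in medium containing 0.6% DMSO. Cell death measured in parallel with viability. Disruptor-only and combination cultures compared statistically.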

BXPC-3 [8] = assay: Antiproliferative activity against human BxPC3 cells assessed as increase in cell death at 20 uM after 72 hrs in presence of olaparib by CellTox Green assay; format: functional, cell-based; how it was run: as §3
BXPC-3 [9] = assay: Induction of apoptosis in human BxPC3 cells assessed as increase in fluorescence at 20 uM after 72 hrs by DAPI/PI staining based fluorescence microscopic analysis; format: functional, cell-based
How it was run: (§4)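 BxPC-3 cells treated 72 h with disruptor alone or with olaparib, then stained with mixed DAPI (cell-permeable, nuclear condensation) and propidium iodide (membrane integrity loss). Nuclear morphology and dye uptake examined by fluorescence microscopy.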

BXPC-3 [10] = assay: Induction of apoptosis in human BxPC3 cells assessed as increase in fluorescence at 20 uM after 72 hrs in presence of olaparib by DAPI/PI staining based fluorescence microscopic analysis; format: functional, cell-based; how it was run: as §4
BXPC-3 [11] = assay: Synergistic antiproliferative activity against human BxPC3 cells at 20 uM after 72 hrs in presence of 10 uM olaparib by CellTiter-Glo luminescent cell viability assay; format: functional, cell-based
How it was run: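 BxPC-3 viability data from 72 h exposure to disruptor with 10 μM olaparib (0.6% DMSO medium) used to compute a combination index. CI <0.8 taken as synergism and 0.8–1.2 as additive. CI at each dose tested for difference from 0.8.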

HK-2 = assay: Cytotoxicity against human HK2 cells at 20 uM after 72 hrs in presence of 10 uM olaparib by CellTiter-Glo luminescent cell viability assay; format: cell-based; conditions: hk-2, 72 h
How it was run: (§5)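 HK-2 cells are non-neoplastic immortalized human kidney cells grown in DMEM:F12 with 40 ng/mL dexamethasone. Capan-1 cells are BRCA2-defective and grown in RPMI 1640 with 10% FBS and 2 mM glutamine. Both exposed to disruptor with olaparib in 0.6% DMSO medium for an antiproliferative read-out. Drug interaction assessed by two-way ANOVA and combination index (CI <0.8 synergism, 0.8–1.2 additive).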

CAPAN-1 = assay: Synergistic antiproliferative activity against BRCA2 defective human Capan1 cells at 20 uM after 72 hrs in presence of 10 uM olaparib by CellTiter-Glo luminescent cell viability assay; format: functional, cell-based; how it was run: as §5
BXPC-3 [12] = assay: Antiproliferative activity against human BxPC3 cells at 15 uM after 72 hrs in presence of olaparib by CellTiter-Glo luminescent cell viability assay; format: functional, cell-based
How it was run: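 BxPC-3 cells grown in RPMI 1640 with 10% FBS, penicillin/streptomycin and 2 mM glutamine. Disruptor given alone or with 10 μM olaparib in medium containing 0.6% DMSO, with the same DMSO in controls. Viability read at 72 h, measured alongside cell death.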

CCC(=O)N1N=C(c2c(-c3ccccc3)c3cc(Cl)ccc3[nH]c2=O)CC1c1ccc(OC)cc1 (racemic)
Non-Toxic: Activity (HK-2)
active: inhibition [1] Dose-dependent effect | inhibition [2] | inhibition [3] | Activity (BXPC-3 [5]) | Activity (BXPC-3 [6]) | Activity (BXPC-3 [8]) | Activity (BXPC-3 [9]) | Activity (BXPC-3 [10]) | Activity (BXPC-3 [11]) | Activity (CAPAN-1) | Activity (BXPC-3 [12])
inactive: inhibition [4] | Activity (BXPC-3 [7])
